Laboratory results taken from PMC7471454 (Acta Pharmacologica Sinica, 2019).
Entries after “also recorded” stand apart in the source; their conditions may differ.

Legend:
hNav1.7 channels = hNav1.7 channels (Homo sapiens, UniProt Q15858); test: cell-based; settings: for Nav1.7/Nav1.5 selectivity (in words): Nav1.7 versus Nav1.5; for inhibitory activity against Nav1.7 (in words): HEK293 cells stably expressing hNav1.7; for activity toward Nav1.7 relative to 10h: higher than that of 10h
[1] = system: acetic acid-induced writhing in ICR mice; test: Acetic acid-induced writhing test; format: in vivo, mouse; settings: i.p. 30 min before 1.5% acetic acid, writhes counted for 30 min
In short: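 Male ICR mice (22–28 g) received test compound i.p. in 5% DMSO/95% (0.5% carboxymethyl cellulose sodium) at 0.2 mL/10 g, 30 min before i.p. 1.5% acetic acid (10 mL/kg). Writhes, defined as abdominal contraction with body elongation and hind-limb extension, were counted over 30 min under blinded assessment. Indomethacin 30 mg/kg p.o. was given 60 min prior as reference. n = 6–12; one-way ANOVA.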

[2] = system: neuronal excitability of small-diameter DRG neurons; test: Firing frequency of DRG neurons; format: cell-based, mouse; settings: 500 ms current injection, 10 and 100 nmol/L
hNav1.5 channels = hNav1.5 channels (Homo sapiens, UniProt Q14524); test: Whole-cell voltage-clamp on human Nav1.5 channels stably expressed in CHL cells; format: cell-based
Sequence of hNav1.5 channels (Q14524 whole entry): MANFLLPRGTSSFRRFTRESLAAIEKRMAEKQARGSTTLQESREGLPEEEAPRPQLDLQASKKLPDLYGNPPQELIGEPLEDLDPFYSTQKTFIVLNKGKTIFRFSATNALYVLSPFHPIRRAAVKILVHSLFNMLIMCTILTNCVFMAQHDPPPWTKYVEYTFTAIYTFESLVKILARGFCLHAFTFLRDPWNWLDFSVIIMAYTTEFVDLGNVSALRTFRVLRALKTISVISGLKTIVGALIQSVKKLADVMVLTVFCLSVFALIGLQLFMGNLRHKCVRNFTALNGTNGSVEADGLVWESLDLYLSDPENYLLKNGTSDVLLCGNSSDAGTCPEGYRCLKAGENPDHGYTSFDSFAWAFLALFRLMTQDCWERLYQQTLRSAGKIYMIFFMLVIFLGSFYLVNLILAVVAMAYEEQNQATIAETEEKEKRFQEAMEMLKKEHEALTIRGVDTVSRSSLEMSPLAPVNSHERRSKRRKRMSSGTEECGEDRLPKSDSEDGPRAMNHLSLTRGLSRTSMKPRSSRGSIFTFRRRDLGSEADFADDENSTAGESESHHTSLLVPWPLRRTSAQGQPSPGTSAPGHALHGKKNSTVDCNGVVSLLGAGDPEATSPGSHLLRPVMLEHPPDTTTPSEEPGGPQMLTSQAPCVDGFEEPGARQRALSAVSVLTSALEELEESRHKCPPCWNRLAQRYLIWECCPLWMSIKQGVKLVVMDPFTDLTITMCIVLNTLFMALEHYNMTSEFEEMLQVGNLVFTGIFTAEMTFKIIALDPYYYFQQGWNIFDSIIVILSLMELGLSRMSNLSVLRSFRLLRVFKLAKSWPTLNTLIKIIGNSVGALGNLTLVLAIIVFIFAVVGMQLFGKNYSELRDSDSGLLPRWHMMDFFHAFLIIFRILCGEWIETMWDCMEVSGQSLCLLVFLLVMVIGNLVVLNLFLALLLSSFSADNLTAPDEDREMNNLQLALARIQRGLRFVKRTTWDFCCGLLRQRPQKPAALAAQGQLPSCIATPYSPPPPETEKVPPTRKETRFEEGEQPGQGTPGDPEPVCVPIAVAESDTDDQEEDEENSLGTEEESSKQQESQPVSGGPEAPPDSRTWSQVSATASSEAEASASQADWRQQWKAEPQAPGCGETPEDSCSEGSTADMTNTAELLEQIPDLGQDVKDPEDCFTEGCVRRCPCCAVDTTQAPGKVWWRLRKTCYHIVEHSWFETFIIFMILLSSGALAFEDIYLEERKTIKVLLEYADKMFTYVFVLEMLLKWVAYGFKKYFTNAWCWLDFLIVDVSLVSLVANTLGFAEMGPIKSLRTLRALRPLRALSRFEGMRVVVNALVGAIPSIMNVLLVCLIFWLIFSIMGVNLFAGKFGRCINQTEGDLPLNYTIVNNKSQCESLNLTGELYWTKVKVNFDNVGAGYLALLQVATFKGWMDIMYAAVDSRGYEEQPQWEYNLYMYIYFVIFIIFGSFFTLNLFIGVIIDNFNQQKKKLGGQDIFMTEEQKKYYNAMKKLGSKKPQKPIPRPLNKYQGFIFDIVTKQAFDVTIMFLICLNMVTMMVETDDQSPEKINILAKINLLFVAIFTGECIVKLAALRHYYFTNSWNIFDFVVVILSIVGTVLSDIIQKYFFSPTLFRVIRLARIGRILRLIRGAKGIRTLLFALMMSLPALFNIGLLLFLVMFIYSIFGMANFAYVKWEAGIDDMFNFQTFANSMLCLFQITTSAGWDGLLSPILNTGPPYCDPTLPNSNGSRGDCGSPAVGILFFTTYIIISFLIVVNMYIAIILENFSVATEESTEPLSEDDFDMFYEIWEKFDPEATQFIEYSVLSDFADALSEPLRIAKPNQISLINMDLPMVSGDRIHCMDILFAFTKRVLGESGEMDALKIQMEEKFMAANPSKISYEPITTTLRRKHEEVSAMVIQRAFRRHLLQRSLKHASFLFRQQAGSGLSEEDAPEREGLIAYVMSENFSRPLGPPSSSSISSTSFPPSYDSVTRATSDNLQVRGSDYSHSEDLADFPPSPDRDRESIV
In short: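 CHL cells stably expressing hNav1.5 were selected in G418 (500 µg/mL), plated on poly-L-lysine coverslips and used within 24 h. Whole-cell voltage clamp at room temperature, with CsF pipette and NaCl bath (pH 7.3); DMSO ≤0.5% final. After 5 min at −80 mV: hold −40 mV, 20 ms prepulse to −150 mV, 10 ms pulse to 0 mV at 1 Hz. Peak IDrug/IControl was fitted to a 3-parameter Hill equation for IC50.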

[3] = system: native sodium currents in mouse DRG neurons; test: Native sodium currents in isolated DRG neurons; format: cell-based; settings: for reduction of sodium current amplitude: mouse DRG neurons

| Compound | IC50 (hNav1.7 channels) | inhibitory activity against Nav1.7 (in words) (hNav1.7 channels) | other results |
| --- | --- | --- | --- |
| CN1CC(OCC(CCC23CCC(c4ccccc42)c2ccccc23)Oc2ccc(S(=O)(=O)Nc3ncns3)cc2C#N)C1 (centres unmarked) [10m, 3-cyano-4-((4-(9,10-dihydro-9,10-ethanoanthracen-9-yl)-1-((1-methylazetidin-3-yl)oxy)butan-2-yl)oxy)-N-(1,2,4-thiadiazol-5-yl)benzenesulfonamide] | 2.98 nM |  |  |
| CN(C)CCOCC(CCC12CCC(c3ccccc31)c1ccccc12)Oc1ccc(S(=O)(=O)Nc2ncns2)cc1C#N (centres unmarked) [10k, 3-cyano-4-((4-(9,10-dihydro-9,10-ethanoanthracen-9-yl)-1-(2-(dimethylamino)ethoxy)butan-2-yl)oxy)-N-(1,2,4-thiadiazol-5-yl)benzenesulfonamide] | ~10 nM |  | Nav1.7/Nav1.5 selectivity (in words) (hNav1.7 channels): well maintained |
| CC(C)NCC(CC12CCC(c3ccccc31)c1ccccc12)Oc1ccc(S(=O)(=O)Nc2ncns2)cc1C#N (centres unmarked) [9c, 3-cyano-4-((1-(9,10-dihydro-9,10-ethanoanthracen-9-yl)-3-(isopropylamino)propan-2-yl)oxy)-N-(1,2,4-thiadiazol-5-yl)benzenesulfonamide] |  | not as good as that of MPT |  |
| N#Cc1cc(S(=O)(=O)Nc2ncns2)ccc1OC(CCC12CCC(c3ccccc31)c1ccccc12)COCCN1CCOCC1 (centres unmarked) [10q, 3-cyano-4-((4-(9,10-dihydro-9,10-ethanoanthracen-9-yl)-1-(2-morpholinoethoxy)butan-2-yl)oxy)-N-(1,2,4-thiadiazol-5-yl)benzenesulfonamide] | 33.5 nM |  | Nav1.7/Nav1.5 selectivity (in words) (hNav1.7 channels): good selectivity |
| CCOCC(CCC12CCC(c3ccccc31)c1ccccc12)Oc1ccc(S(=O)(=O)Nc2ncns2)cc1C#N (centres unmarked) [10i, 3-cyano-4-((4-(9,10-dihydro-9,10-ethanoanthracen-9-yl)-1-ethoxybutan-2-yl)oxy)-N-(1,2,4-thiadiazol-5-yl)benzenesulfonamide] |  |  | activity toward Nav1.7 relative to 10h (hNav1.7 channels): 10 times |
| N#Cc1cc(S(=O)(=O)Nc2ncns2)ccc1OC(CCC12CCC(c3ccccc31)c1ccccc12)COCCN1CCCC1 (centres unmarked) [10o, 3-cyano-4-((4-(9,10-dihydro-9,10-ethanoanthracen-9-yl)-1-(2-(pyrrolidin-1-yl)ethoxy)butan-2-yl)oxy)-N-(1,2,4-thiadiazol-5-yl)benzenesulfonamide] | 0.64 ± 0.3 nM |  | effect on acetic acid-induced writhing (in words) [1]: dose-dependently decreased; selectivity for Nav1.7 over Nav1.5 (hNav1.7 channels; from the Nav1.5 and Nav1.7 IC50): > 50 000 times; effect on action potentials / firing frequency (in words) [2]: dramatically suppressed depolarizing current-elicited neuronal discharge; also recorded: dose-dependently suppressed; IC50 (hNav1.5 channels): 33.6 µM; reduction of sodium current amplitude ([3]; 10 nmol/L): 24% ± 6%; reduction of sodium current amplitude ([3]; 100 nmol/L): 40% ± 6%; effect on native sodium currents (in words) ([3]; mouse small-sized DRG neurons, 10 and 100 nmol/L): dose-dependently decreased the sodium currents |
| CCNCC(CC12CCC(c3ccccc31)c1ccccc12)Oc1ccc(S(=O)(=O)Nc2ncns2)cc1C#N (centres unmarked) [9b, 3-cyano-4-((1-(9,10-dihydro-9,10-ethanoanthracen-9-yl)-3-(ethylamino)propan-2-yl)oxy)-N-(1,2,4-thiadiazol-5-yl)benzenesulfonamide] |  | not as good as that of MPT |  |
| N#Cc1cc(S(=O)(=O)Nc2ncns2)ccc1OC(CCC12CCC(c3ccccc31)c1ccccc12)COCCN1CCCCC1 (centres unmarked) [10p, 3-cyano-4-((4-(9,10-dihydro-9,10-ethanoanthracen-9-yl)-1-(2-(piperidin-1-yl)ethoxy)butan-2-yl)oxy)-N-(1,2,4-thiadiazol-5-yl)benzenesulfonamide] | 12.5 nM |  | Nav1.7/Nav1.5 selectivity (in words) (hNav1.7 channels): good selectivity |
| CNCC(CC12CCC(c3ccccc31)c1ccccc12)Oc1ccc(S(=O)(=O)Nc2ncns2)cc1C#N (centres unmarked) [9a, 3-cyano-4-((1-(9,10-dihydro-9,10-ethanoanthracen-9-yl)-3-(methylamino)propan-2-yl)oxy)-N-(1,2,4-thiadiazol-5-yl)benzenesulfonamide] |  | not as good as that of MPT |  |
| C#CCN(C)CC(CCC12CCC(c3ccccc31)c1ccccc12)Oc1ccc(S(=O)(=O)Nc2ncns2)cc1C#N (centres unmarked) [10e, 3-cyano-4-((4-(9,10-dihydro-9,10-ethanoanthracen-9-yl)-1-(methyl(prop-2-yn-1-yl)amino)butan-2-yl)oxy)-N-(1,2,4-thiadiazol-5-yl)benzenesulfonamide] |  | maintained the activity of 10a |  |
| CCN(C)CC(CCC12CCC(c3ccccc31)c1ccccc12)Oc1ccc(S(=O)(=O)Nc2ncns2)cc1C#N (centres unmarked) [10b, 3-cyano-4-((4-(9,10-dihydro-9,10-ethanoanthracen-9-yl)-1-(ethyl(methyl)amino)butan-2-yl)oxy)-N-(1,2,4-thiadiazol-5-yl)benzenesulfonamide] |  | weak |  |
| N#Cc1cc(S(=O)(=O)Nc2ncns2)ccc1OC(CCC12CCC(c3ccccc31)c1ccccc12)COCc1ccccc1 (centres unmarked) [10j, 4-((1-(benzyloxy)-4-(9,10-dihydro-9,10-ethanoanthracen-9-yl)butan-2-yl)oxy)-3-cyano-N-(1,2,4-thiadiazol-5-yl)benzenesulfonamide] |  |  | activity toward Nav1.7 relative to 10h (hNav1.7 channels): 10 times |
| CN(Cc1ccc(C(F)(F)F)cc1)CC(CCC12CCC(c3ccccc31)c1ccccc12)Oc1ccc(S(=O)(=O)Nc2ncns2)cc1C#N (centres unmarked) [10g, 3-cyano-4-((4-(9,10-dihydro-9,10-ethanoanthracen-9-yl)-1-(methyl(4-(trifluoromethyl)benzyl)amino)butan-2-yl)oxy)-N-(1,2,4-thiadiazol-5-yl)benzenesulfonamide] |  | maintained the activity of 10a |  |
| C=CCN(C)CC(CCC12CCC(c3ccccc31)c1ccccc12)Oc1ccc(S(=O)(=O)Nc2ncns2)cc1C#N (centres unmarked) [10d, 4-((1-(allyl(methyl)amino)-4-(9,10-dihydro-9,10-ethanoanthracen-9-yl)butan-2-yl)oxy)-3-cyano-N-(1,2,4-thiadiazol-5-yl)benzenesulfonamide] |  | weak |  |
| CN(CCc1ccccc1)CC(CCC12CCC(c3ccccc31)c1ccccc12)Oc1ccc(S(=O)(=O)Nc2ncns2)cc1C#N (centres unmarked) [10f, 3-cyano-4-((4-(9,10-dihydro-9,10-ethanoanthracen-9-yl)-1-(methyl(phenethyl)amino)butan-2-yl)oxy)-N-(1,2,4-thiadiazol-5-yl)benzenesulfonamide] |  | weak |  |
| CNCCOCC(CCC12CCC(c3ccccc31)c1ccccc12)Oc1ccc(S(=O)(=O)Nc2ncns2)cc1C#N (centres unmarked) [10l, 3-cyano-4-((4-(9,10-dihydro-9,10-ethanoanthracen-9-yl)-1-(2-(methylamino)ethoxy)butan-2-yl)oxy)-N-(1,2,4-thiadiazol-5-yl)benzenesulfonamide] | ~10 nM |  | Nav1.7/Nav1.5 selectivity (in words) (hNav1.7 channels): well maintained |
| Nc1[nH]ncc1-c1cc(Cl)ccc1Oc1cc(F)c(S(=O)(=O)Nc2cscn2)cc1Cl [PF-05089771, 4-[2-(5-Amino-1H-pyrazol-4-yl)-4-chlorophenoxy]-5-chloro-2-fluoro-N-1,3-thiazol-4-ylbenzenesulfonamide, reference compound] |  |  | effect on acetic acid-induced writhing (in words) [1]: dose-dependently decreased; effect on action potentials / firing frequency (in words) [2]: dose-dependently suppressed |
| CC(C)N(C)CC(CCC12CCC(c3ccccc31)c1ccccc12)Oc1ccc(S(=O)(=O)Nc2ncns2)cc1C#N (centres unmarked) [10c, 3-cyano-4-((4-(9,10-dihydro-9,10-ethanoanthracen-9-yl)-1-(isopropyl(methyl)amino)butan-2-yl)oxy)-N-(1,2,4-thiadiazol-5-yl)benzenesulfonamide] |  | maintained the activity of 10a |  |
| N#Cc1cc(S(=O)(=O)Nc2ncns2)ccc1OC(CCC12CCC(c3ccccc31)c1ccccc12)COCCN1CCC1 (centres unmarked) [10n, 4-((1-(2-(azetidin-1-yl)ethoxy)-4-(9,10-dihydro-9,10-ethanoanthracen-9-yl)butan-2-yl)oxy)-3-cyano-N-(1,2,4-thiadiazol-5-yl)benzenesulfonamide] | 5.38 nM |  | Nav1.7/Nav1.5 selectivity (in words) (hNav1.7 channels): good selectivity |
